Assay [1] can be described thus: Inhibition of HCV genotype 1b NS5Bdelta21 RNA dependent RNA polymerase expressed in Escherichia coli JM109 (DE3). Details: species or system Hepatitis C virus subtype 1b.
Another assay concerns Hepatitis C virus. Put plainly: Antiviral activity against Hepatitis C virus Con1 genotype 1b expressing NS2-NS5B infected in human HuH7 cells after 72 hrs by luciferase reporter gene assay. In kind it is functional, organism-based, Hepacivirus hominis. The conditions noted are these: isolate Con1, Huh-7, 72 h. The method in brief: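 Cells carrying a bicistronic luciferase reporter subgenomic replicon (Con1 GT-1b, NS2-NS5B coding region) were incubated with compound for 72 h. Relative luciferase levels were then read with Bright-Glo substrate, and EC50 values were derived from these readings.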
A general note: In a reporter assay the amount or activity of a reporter protein is the signal.

The species named for assay [2] is Homo sapiens. The experiment in a line: Inhibition of DNA polymerase-alpha (unknown origin).
A further assay concerns Enterovirus C. The experiment in a line: Inhibition of poliovirus RdRp.
Assay [3] is filed under the species Homo sapiens. Put plainly: Inhibition of DdRp-2 (unknown origin).
The target in assay [4] is DNA polymerase beta (Homo sapiens) (UniProt P06746). The experiment in a line: Inhibition of DNA polymerase-beta (unknown origin).
Assay [5] is filed under the species Homo sapiens. Put plainly: Inhibition of DNA polymerase-gamma (unknown origin).

Active and inactive are the calls of the source. The rule behind the calls is not given here.

What is called IC50 is the midpoint of a concentration-inhibition curve. High values mean weaker potency, low ones greater potency. For the molecule `C[C@@H](NC(=O)c1ccc2c(c1)nc(-c1ccoc1)n2C1CCCCC1)C(=O)Nc1ccc(/C=C/C(=O)O)cc1`, the midpoint of inhibition in assay [1], the IC50, lay at 88 nM. With `Cn1c(C(=O)O)cc2cc(NC(=O)C3(NC(=O)c4ccc5c(c4)nc(-c4ccoc4)n5C4CCCCC4)CCCNC3)ccc21` (single isomer, unassigned; enantiomer 1), the IC50 in assay [1] is 1300 nM. Compared with the last molecule, the IC50 is about 15-fold higher. One may read the EC50 as the midpoint of the concentration-response curve. On to `O=C(O)COc1ccc2[nH]cc(C[C@H](NC(=O)c3ccc4c(c3)nc(-c3ccoc3)n4C3CCCCC3)C(=O)O)c2c1`, for which the EC50 in the assay on Hepatitis C virus worked out at 65000 nM. With `Cn1c(C2(NC(=O)c3ccc4c(C5CCCC5)c(-c5ncc(Br)cn5)n(C)c4c3)CCC2)nc2ccc(/C=C/C(=O)O)cc21` [DELEOBUVIR], in assay [1], the midpoint of inhibition, the IC50, lay at 50 nM. The inhibition result (in the assay filed under Homo sapiens [2]; with Enterovirus C; in the assay listed under Homo sapiens [3]; in assay [4]; in the assay filed under Homo sapiens [5]) was “inactive” in each case. In turn, `Cn1c(C2(NC(=O)c3ccc4c5c(n(C)c4c3)CCCC53CCCCC3)CCC2)nc2ccc(/C=C/C(=O)O)cc21` registered an EC50 with Hepatitis C virus of 49 nM. This molecule also had an IC50 in assay [1] of 180 nM. As to `Cn1c(C(=O)O)cc2cc(NC(=O)C3(NC(=O)c4ccc5c(c4)nc(-c4ccoc4)n5C4CCCCC4)CCCNC3)ccc21` (single isomer, unassigned; enantiomer 2), the IC50 in assay [1] is 84 nM. The same measure, in the same setting: the result for `Cn1c(C(=O)O)cc2cc(NC(=O)C3(NC(=O)c4ccc5c(c4)nc(-c4ccoc4)n5C4CCCCC4)CCNCC3)ccc21` reads 55 nM.

In turn, `COc1ccc2c(c1)OCCn1c-2c(C2CCCCC2)c2ccc(C(=O)NC3(C(=O)Nc4ccc(/C=C/C(=O)O)cc4)CCC3)cc21` had an EC50 in the assay on Hepatitis C virus of 4 nM. The molecule further registered an IC50 in assay [1] of 560 nM. Take `C[C@@H](NC(=O)c1ccc2c(n1)nc(-c1ccoc1)n2C1CCCCC1)C(=O)Nc1ccc(/C=C/C(=O)O)cc1`: the IC50 in assay [1] came to 330 nM. As to `Cn1c2c(c3ccc(C(=O)O)cc31)C1(CCCCC1)CCC2`, the EC50 in the assay on Hepatitis C virus is > 11000 nM. Also, inhibition in assay [1] was half-maximal at 16000 nM (IC50). Taken in the same sequence, the figures for `Cn1c(C2(NC(=O)c3ccc4c5c(n(C)c4c3)CCCC53CCCCC3)CCC2)nc2cc3cc(C(=O)O)sc3cc21` were 38 nM and 350 nM. As to `Cc1cc2c(cc1C(=O)N[C@H](C)C(=O)Nc1ccc(/C=C/C(=O)O)cc1)nc(-c1ccoc1)n2C1CCCCC1`, the midpoint of inhibition in assay [1], the IC50, lay at 4000 nM.

In the assay with Hepatitis C virus, `O=C(O)/C=C/c1ccc(NC(=O)C2(NC(=O)c3ccc4c(c3)nc(-c3ccoc3)n4C3CCCCC3)CCNCC2)cc1` yielded an EC50 of 5000 nM. This molecule yielded an IC50 in assay [1] of 43 nM. With `CCOc1cc(NC(=O)C2(NC(=O)c3ccc4c5c(n(C)c4c3)CCCC53CCCCC3)CCC2)ccc1/C=C/C(=O)O`, in the assay on Hepatitis C virus, the EC50 was determined as 94 nM. Further, it took 460 nM to reach half-maximal inhibition in assay [1] (IC50). Take `Cc1c(C(=O)N[C@H](C)C(=O)Nc2ccc(/C=C/C(=O)O)cc2)ccc2c1nc(-c1ccoc1)n2C1CCCCC1`: in assay [1], it took 890 nM to reach half-maximal inhibition (IC50). That is a sub-micromolar value.

The values above are taken from ChEMBL document CHEMBL3120048 (J Med Chem, 2014).
